# GSIS activator = GLuc luminescence reporter in INS-1E cells, primary screen for activators of glucose-dependent secretion of insulin. INS-1E GLuc reporter insulin secretion, 2-3 h. activation, % at 16.6 µM. 370,000 tested, 0.61% active. AID 743287, 2014;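 active = lowest replicate activation of at least 40%, so every replicate reaches that level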
# CaV13 ICDI inh = Primary screen for inhibitors of IQ motif and Ca2+-dependent inactivation inhibitor domain binding in CACNA1D, Förster resonance energy transfer in living cells, …; HEK cells, CFP/YFP FRET ICDI-IQ, plate reader, 10 min; percent FRET-ratio fall versus neutral wells; inhibition, % at 12.3 µM; 340,000 tested, 0.098% active; AID 743397;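 active = mean replicate inhibition of at least 30% and at least 1% of replicates passing that level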
# GAA850 FXN act = FXN promoter activators, primary screen, cell-based, luciferase luminescence, HEK293 lucGAA850 | AID 540364, 2011 | HEK293 lucGAA850 FXN promoter luciferase reporter, 24 h; percent of 10 µM SAHA response | 360,000 tested, 0.56% active | activation, % at 6 µM;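 active = activation above the average of all compounds screened plus 3 SD, cutoff fixed separately per campaign, cut at about 7.5% in these data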
# XiGFP reactiv = activators of inactive X chromosome reactivation, primary screen, imaging, XiGFP fibroblasts, GFP high-content imaging, set 2; AID 743238, 2013; activation, % at 7.58 µM; XiGFP mouse fibroblasts, % GFP-positive cells imaging, 3 d; cells co-treated with 5-aza-dC sensitizer; scaled so ellipticine positive control = 100%; 360,000 tested, 0.055% active;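 active = mean normalized replicate activation at least 10% and every replicate at or above 10%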
#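 System: SV40-immortalized XiGFP fibroblast cells, line 68-5-11 / Incubation: 3-day compound exposure, then 15 min fixation at room temperature / Compound: single concentration per compound, delivered by pin transfer / Buffer or medium: DMEM plus 5-aza-dC sensitizer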
# Numbers stand for hits; - = inactive; . = no result shown; + = active, no number. Hits are enriched below; roughly 1% of the tested compounds scored in any of these assays.
SMILES,GSIS activator,CaV13 ICDI inh,GAA850 FXN act,XiGFP reactiv
COc1cc(/C=N/NC(=O)C(C)n2nnc3ccccc32)ccc1O (configuration not stated),53,-,-,.
Cc1ccc(S(=O)(=O)N(C)C[C@@H]2Oc3c(NC(=O)Nc4ccc(F)cc4)cccc3C(=O)N([C@H](C)CO)C[C@@H]2C)cc1,-,.,.,-
Cc1cccc(NC(=O)/C=C/c2ccc([N+](=O)[O-])s2)c1,-,-,-,81
N#C/C(=C\c1ccc(-c2nc3ccccc3s2)o1)C(N)=O,.,-,-,-
O=C(Nc1ccc(Cl)cc1)N[C@@H]1CC[C@@H](CCNC(=O)c2ccccc2F)O[C@@H]1CO,-,.,.,-
O=C(CCc1c[nH]c2ccccc12)OCC(=O)c1ccccc1,-,36,-,-
CN1C(=O)c2cc(NC(=O)C3CCCCC3)ccc2OC[C@H]2O[C@H](CC(=O)NCC3CCCCC3)CC[C@@H]21,-,.,.,-
O=C(C[C@H]1C[C@H]2c3cc(NC(=O)Cc4ccncc4)ccc3O[C@H]2[C@H](CO)O1)NCc1cccc(F)c1,-,.,.,-
Oc1ccc(Br)cc1C=Nc1ccc2c3c(cccc13)CC2,-,-,-,105
Cc1ccccc1N1C(=O)CC(Sc2nnc(-c3ccccc3)o2)C1=O (configuration not stated),.,.,-,.
CCN(CC)c1ccc(/C=C/c2cc(-c3ccccc3)c3ccccc3n2)cc1,-,-,-,95
COc1cc(/C=C/c2ccc3cccc(O)c3n2)cc(OC)c1OC,-,-,-,-
CC(=O)Cc1nsc(NC(=O)c2ccc(Br)o2)n1,-,-,-,.
CCCNC(=O)Nc1ccc2c(c1)C(=O)N(C)C[C@H](OC)[C@@H](C)CN(Cc1cncnc1)[C@H](C)CO2,-,.,.,-
Cn1cc(C(=O)NCC(=O)Nc2ccccc2Br)cn1,41.1,-,-,-
CCCCCCc1cc2cc(C(=O)Nc3cccc(OC)c3)c(=O)oc2cc1O,68.4,-,-,-
CN1CCN(c2ccc(NC(=O)c3ccc([N+](=O)[O-])o3)cc2Cl)CC1,-,-,-,-
COc1ccc(CCNC(=O)CSc2n[nH]c(C)c2[N+](=O)[O-])cc1OC,52.4,-,-,-
Cc1nc(CN2CCN(S(=O)(=O)c3c(Cl)cc(Br)cc3Cl)CC2)cs1,68,-,-,-
C[C@H](CO)N1C[C@H](C)[C@@H](CN(C)C(=O)C2CC2)OCc2ccccc2-c2ccccc2C1=O,-,.,.,-
COC(=O)c1nnn(-c2ccccc2)c1N,.,-,-,.
O=C(N(c1ccccn1)c1ccccn1)C12CC3CC(CC(C3)C1)C2,-,-,-,-
O=C(NCc1ccc(Cl)cc1)c1cc(=O)[nH]c2ccc(S(=O)(=O)N3CCOCC3)cc12,55,-,-,-
Cc1cc(C)n(-c2ncnc3sc4c(c23)CCCC4)n1,-,-,-,.
CO[C@@H](CN(C)S(=O)(=O)c1ccccc1)[C@H](C)CN(Cc1ccccc1Cl)[C@@H](C)CO,-,.,.,-
SMILES,GSIS activator,CaV13 ICDI inh,GAA850 FXN act,XiGFP reactiv
Cc1nccn1-c1ncnc2sc3c(c12)CCCC3,67.3,.,-,.
Cc1[nH]nc(SCC(=O)NCCc2ccccc2)c1[N+](=O)[O-],-,-,-,-
Cc1cccn2c(=O)c3cc(C(=O)NCc4ccco4)c(=N)n(CCc4ccccc4)c3nc12,-,39,-,-
COc1ccc2c3c([nH]c2c1)[C@@H](CO)N(C(=O)c1cccnc1)CC31CCN(C(=O)Nc2cccc(F)c2)CC1,-,.,.,-
COc1ccc(C(=O)/C(C#N)=N/Nc2ccc([N+](=O)[O-])cc2)cc1,-,-,-,-
COC(=O)c1ccc(Oc2ccc(C(F)(F)F)cn2)cc1,56,-,-,-
CC1=C(C(=O)N2CCOCC2)CC(CC(=O)NCCCN(C)C)C(=O)N1CCCN1CCCC1=O (configuration not stated),41,-,.,-
O=C(COc1ccccc1)Nc1ccccc1C(=O)NC1CC1,44,-,-,-
CCOc1ccc(/C=C2/Sc3ccc(C(=O)NCC4CCCO4)cc3N(C)C2=O)cc1OC (configuration not stated),40,-,-,-
COC(=O)c1sc2ccccc2c1NC(=O)c1cccs1,58,-,-,.
COc1ccc(C(=O)OCC(=O)NC(=O)NC2CCCC2)cc1OC,56,-,-,-
COc1ccc(NC(=O)N[C@@H]2CC[C@@H](CCNS(=O)(=O)c3cccc(Cl)c3)O[C@@H]2CO)cc1,-,.,.,-
Cc1ccc2c(=O)cc(C(=O)NC3CCS(=O)(=O)C3)oc2c1C (configuration not stated),42,-,-,-
CCOC(=O)c1cc(CC)sc1NC(=O)COC(=O)c1cnccn1,69,-,-,-
C[C@H](NC(=O)[C@@H]1[C@@H](CO)[C@@H]2Cn3c(ccc(-c4ccccc4)c3=O)[C@H]1N2C)c1ccccc1,-,.,.,-
CCN=c1sc(C(=O)OC)cc(=O)n1CC,.,-,-,.
O=C1CSC(c2cccc(O)c2)N1Cc1ccccc1 (configuration not stated),42,-,-,-
O=c1c(C=Nc2ccc(Oc3ccccc3)cc2)c[nH]n1-c1cccc(Cl)n1,107,.,-,.
COc1ccc2c3c(n(C)c2c1)[C@H](CO)N(C(=O)Nc1c(C)noc1C)CC31CCN(CC2CC2)CC1,-,.,.,-
N#C/C(=C/c1ccc(-c2ccc(S(N)(=O)=O)cc2)o1)c1nc2ccccc2s1,-,-,-,92
Cc1cccc(NC(=O)CN2C(=O)S/C(=C\C(=O)Nc3ccc(Cl)cc3)C2=O)c1,199,-,-,-
CCc1nn2c(=O)cc(COc3ccc(NC(=O)c4ccco4)cc3)nc2s1,-,-,-,-
COc1ccc2c3c(n(C)c2c1)[C@@H](CO)N(Cc1ccccc1)CC31CN(C(=O)Nc2cccc(F)c2)C1,-,.,.,-
COc1ccc(CSc2ncn[nH]2)cc1[N+](=O)[O-],61,-,-,-
C/C(=N\NC(=O)CC#N)c1cc2ccc(O)cc2oc1=O,-,+,-,-
C/C=C1\COC(C(=O)NCc2ccncc2)(C(F)(F)F)C=C1C=C1CCCCC1 (configuration not stated),-,-,-,-
C[C@H](CO)N1C[C@H](C)[C@H](CN(C)CC2CCCCC2)OCCCC[C@H](C)Oc2ccc(NC(=O)Nc3ccc(F)cc3)cc2C1=O,-,.,.,-
Cn1c(-c2cc3ccc(OC(=O)C(C)(C)C)cc3oc2=O)nc2ccccc21,.,-,-,.
Cc1nc(N)c(C#N)c(-c2cccnc2)c1-c1ccccc1,41,-,-,-
COc1ccc(NC(=O)N(C)C[C@H]2Oc3c(NS(=O)(=O)c4cccs4)cccc3C(=O)N([C@@H](C)CO)C[C@H]2C)cc1,-,.,.,-

# High-throughput results from PubChem.
